The values that follow come from ChEMBL document CHEMBL3797084, “Design and evaluation of novel oxadiazole derivatives as potential prostate cancer agents” (Bioorg Med Chem Lett, 2016).

Molecules are shown by their SMILES.

For one test, the system named is LNCaP. Briefly: Cytotoxicity against human LNCAP cells assessed as growth inhibition after 24 hrs by sulforhodamine B assay. It counts as functional, cell-based. In outline:
(§1)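 LNCaP and PC-3 were kept as monolayers in RPMI with 10% heat-inactivated FBS and penicillin/streptomycin at 37 °C in 5% CO2. Cells were seeded, left overnight, then treated at various concentrations in triplicate wells for 24 h. They were fixed with 10% TCA for 1 h at 4 °C and stained 10 min with 0.4% SRB in 1% acetic acid. Bound dye was solubilized in Tris-HCl and read at 564 nm. IC50 came from a Boltzmann sigmoidal nonlinear fit, as the mean of at least three experiments.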
In general terms: Sulforhodamine B stains cellular protein and so reports cell mass.

A short description of test [1]: Cytotoxicity against human PC3 cells assessed as growth inhibition after 24 hrs by sulforhodamine B assay. It counts as functional, cell-based. The note with it: PC-3, 24 h. In outline:
as §1

Test [2] is described as follows: Cell cycle arrest in human PC3 cells assessed as accumulation at sub G0/G1 phase at 0.2 uM after 48 hrs by propidium iodide staining-based flow cytometry (reference value: 1.6%). It counts as functional. Particulars: PC-3.
Test [3] can be described thus: Cell cycle arrest in human PC3 cells assessed as accumulation at G0/G1 phase at 0.2 uM after 48 hrs by propidium iodide staining-based flow cytometry (reference value: 58%). The note with it: PC-3. The class given is functional. A general note: In flow cytometry, cells or beads pass a laser one at a time.
A short description of test [4]: Cell cycle arrest in human PC3 cells assessed as accumulation at S phase at 0.2 uM after 48 hrs by propidium iodide staining-based flow cytometry (reference value: 6.9%). It counts as functional. The note with it: PC-3.
The nature of test [5]: Cell cycle arrest in human PC3 cells assessed as accumulation at G2/M phase at 0.2 uM after 48 hrs by propidium iodide staining-based flow cytometry (reference value: 25.1%). The note with it: PC-3. It counts as functional.
Test [6] has as its system PC-3. Briefly: Induction of apoptosis in human PC3 cells assessed as early apoptotic cells at 0.2 uM after 48 hrs by propidium iodide staining-based flow cytometry (reference value: 4.4%). The class given is functional.
Test [7] deals with PC-3. Briefly: Induction of apoptosis in human PC3 cells assessed as late apoptotic cells at 0.2 uM after 48 hrs by propidium iodide staining-based flow cytometry (reference value: 4.2%). It counts as functional.
Test [8] concerns PC-3. Briefly: Induction of apoptosis in human PC3 cells assessed as necrotic cells at 0.2 uM after 48 hrs by propidium iodide staining-based flow cytometry (reference value: 0.4%). It counts as functional.
Test [9] has as its system PC-3. Briefly: Induction of apoptosis in human PC3 cells assessed as viable cells at 0.2 uM after 48 hrs by propidium iodide staining-based flow cytometry (reference value: 91%). It counts as functional. Particulars: PC-3, 48 h, read-out: Activity.

Turning to `O=C(Nc1nnc(-c2ccccc2)o1)c1ccccc1`, the IC50 – broadly, the concentration that inhibits the measured activity by half – came to 1.33 µM in the test on LNCaP and 0.22 µM in test [1]. In addition, the Activity in test [2] worked out at 12.1%; in test [3], 50.8%; in test [4] it was 9%; in test [5], 21.2%; in the test with PC-3 [6], 13.2%; with PC-3 [7] it was 15.8%. The Activity with PC-3 [8] stood at 21.3%. Besides, the viability at 0.2 µM in the test with PC-3 [9] is 49.7%.

Consider `O=c1[nH]cc(F)c(=O)[nH]1` [FLUOROURACIL], for which the IC50 (in the test on LNCaP; in test [1]) was 0.03 µM throughout.

Regarding `O=S(=O)(Nc1nnc(-c2ccc3ccccc3c2)o1)c1ccc2ccccc2c1`, the results for the IC50 (in the test with LNCaP; in test [1]) were 3.2 µM and 47.8 µM, respectively.

With `O=S(=O)(Nc1nnc(-c2ccc(C(F)(F)F)cc2)o1)c1ccc2ccccc2c1`, the IC50 in the test on LNCaP was 3.9 µM; in test [1] it was 22.2 µM.

Turning to `O=S(=O)(Nc1nnc(-c2ccc(C(F)(F)F)cc2)o1)c1ccccc1`, the IC50 with LNCaP was 2.5 µM; in [1], 8.34 µM.

Consider `O=C(Nc1nnc(-c2ccccc2)o1)c1ccc2ccccc2c1`, for which the IC50 was 32.3 µM in the test with LNCaP and 26 µM in test [1].

With `O=C(Nc1nnc(-c2ccc3ccccc3c2)o1)c1ccc(C(F)(F)F)cc1`, the IC50 in the test on LNCaP was 6.55 µM; in test [1], 11.1 µM.
